Source: ChEMBL document CHEMBL2331195, “Lahorenoic acids A-C, ortho-dialkyl-substituted aromatic acids from the biocontrol strain Pseudomonas aurantiaca PB-St2” (J Nat Prod, 2013)
≈ marks a conversion by molar mass, not a printed value. Calls of active or inactive are those of the source. The calls are words filed in the database; no cut-off is given here.

How the values were obtained:
HCT-116 = assay: Cytotoxicity against human HCT116 cells assessed as growth inhibition after 5 days by hemocytometry; assay type: cell-based
Outline: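 HCT-116 cells were seeded at 5 × 10^4 cells/T25 flask in serum medium with 1% penicillin–streptomycin and 1% glutamine, at 37 °C and 5% CO2. Compound at various concentrations was added on day 3, followed by 120 h incubation. Cells were trypsinized, washed and resuspended in HBSS, then hemocytometer-counted. Counts were normalized to untreated control, and IC50 was derived by nonlinear regression.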

[1] = tested on: Mycobacterium tuberculosis; assay: Antituberculosis activity against Mycobacterium tuberculosis H37Rv […] incubated for 7 days by Alamar blue assay; assay type: functional
Outline: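 Virulent H37Rv (ATCC 27294) in 96-well plate; compounds from 10 mg/mL DMSO stock, 2-fold dilutions from top 100 μg/mL (1% v/v DMSO final); 7 days at 37 °C; growth by Alamar Blue fluorescence; MIC = lowest concentration giving ≥90% fluorescence inhibition versus untreated bacteria; rifampicin and isoniazid positive controls, 1% DMSO negative control.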

Bacillus cereus = assay: Antibacterial activity against Bacillus cereus assessed as inhibition of visible bacterial growth after 24 hrs; assay type: functional
Outline: (§1)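 Broth microdilution MIC using 2-fold serial dilutions. A. crystallopoietes DSM 20117 was grown in tryptic soy broth, and B. cereus in half-concentrated Mueller–Hinton broth. Final inoculum was 10^5 CFU per well. After 24 h at 37 °C, the MIC was read as the lowest concentration with no visible growth. Values are means of three independent determinations.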

[2] = tested on: Arthrobacter crystallopoietes; assay: Antibacterial activity against Arthrobacter crystallopoietes DSM 20117 assessed as inhibition of visible bacterial growth after 24 hrs; assay type: functional; settings: Crystallibacter crystallopoietes; outline: as §1
[3] = Antifungal activity against Colletotrichum falcatum assessed as inhibition of mycelial growth at 100 ug/disc incubated for 10 to 15 days at 25 degC; assay type: functional
Outline: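 Four C. falcatum strains from local sugar cane varieties (BF166, C01148, CP77400, SPF234) on potato dextrose agar; mycelial plug at plate centre, compound-loaded air-dried filter discs (25–200 μg, in methanol, chloroform or DMSO) placed 2 cm away; 10–15 days at 25 °C; zone of mycelial inhibition around disc; solvent discs as negative controls; three repeats in duplicate.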

LNCaP = assay: Solid tumor cytotoxicity against human LNCAP cells assessed as inhibition of cell colony formation by disc diffusion soft-agar colony formation assay; assay type: functional, cell-based
Outline: (§2)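 Cells plated in soft agar; compound dissolved in 250 μL DMSO, 15 μL applied to a cellulose disc on the plate; after incubation, colony-inhibition zone measured from disc edge to colony growth in zone units (200 zu = 6 mm); solid-tumour selectivity judged as ≥250 zu difference versus leukemia or normal CFU-GM cells.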

MCF7 = assay: Solid tumor cytotoxicity against human MCF7 cells assessed as inhibition of cell colony formation by disc diffusion soft-agar colony formation assay; assay type: functional, cell-based; outline: as §2
H125 = assay: Solid tumor cytotoxicity against human H125 cells assessed as inhibition of cell colony formation by disc diffusion soft-agar colony formation assay; assay type: functional, cell-based; outline: as §2

SMILES | IC50 (HCT-116; hct-116) | MIC90 ([1]; H37Rv ATCC 27292, 168 h) [µg/mL] | MIC (Bacillus cereus) | MIC ([2]; DSM 20117, 24 h) [µg/mL] | inhibition zone (IZ) [3] | inhibition zone (IZ) (LNCaP) | inhibition zone (IZ) (MCF7) | inhibition zone (IZ) (H125) | MIC [2] | MIC90 [1] | IC50 (HCT-116; Homo sapiens, HCT-116, 120 h, read-out: IC50) [µM]
COC(=O)CCCCCc1ccccc1/C=C/C(C)=O [LAHORENOIC ACID B] | Non-toxic | 49.5 (≈ 180 µM) |  |  |  |  |  |  |  |  | 
Oc1ccc2nc3ccc(O)cc3nc2c1 | Non-toxic |  | 25 µg/mL (≈ 118 µM) | 25 (≈ 118 µM) | inactive |  |  |  |  |  | 
Oc1ccc2nc3ccccc3nc2c1 | Non-toxic |  | inactive |  | inactive | inactive | inactive | inactive | inactive | inactive | 
O=C(O)c1cccc2nc3ccccc3nc12 [PHENAZINE-1-CARBOXYLIC ACID] |  | 32.9 (≈ 147 µM) |  |  | 2 mm | Active | Active | Active |  |  | 15.6
